Screening data deposited in PubChem by Sanford-Burnham Center for Chemical Genomics.
This is a sample that favours compounds with a hit; in the whole collection about 1.5% have one here.
CXCR6 block: CXCR6 (human) receptor inhibition; O00574; CHO-K1 PathHunter CXCR6 beta-arrestin, luminescence; inhibition, % at 20 µM; 360,000 compounds, 0.36% hits; AID 602244; in the data active means inhibition above about 34%, passing the limit was not always enough;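 further: antagonist mode with CXCL16 agonist at 10 nM final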
APJ antag: antagonists of human APJ apelin receptor; P35414; AID 2521; CHO-K1 APJ beta-arrestin complementation, luminescence; 330,000 compounds, 0.32% hits; inhibition, % at 20 µM;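 active means inhibition above about 40% at 20 µM, limit read from the data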;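 further: cells challenged with 10 nM apelin-13 agonist together with compound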
EBI2 block: antagonists of human EBI2 receptor | inhibition, % at 5 µM | 360,000 compounds, 0.81% hits | EBI2 beta-arrestin recruitment, luminescence, 7a,25-OHC stimulated | P32249; in the data active means inhibition above about 38%;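 further: enzyme fragment complementation signal reports receptor beta-arrestin coupling in cells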
Target sequence (P32249 whole entry, looked up, the tested form may be a part): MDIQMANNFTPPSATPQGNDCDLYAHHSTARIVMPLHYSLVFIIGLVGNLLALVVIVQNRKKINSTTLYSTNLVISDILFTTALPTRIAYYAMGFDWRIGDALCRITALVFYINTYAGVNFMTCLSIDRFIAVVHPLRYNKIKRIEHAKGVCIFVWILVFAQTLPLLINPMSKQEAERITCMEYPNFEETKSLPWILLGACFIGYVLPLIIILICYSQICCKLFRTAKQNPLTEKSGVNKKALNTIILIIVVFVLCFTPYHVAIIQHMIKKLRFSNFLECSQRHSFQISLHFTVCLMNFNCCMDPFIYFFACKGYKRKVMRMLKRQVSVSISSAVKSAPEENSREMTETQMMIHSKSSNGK
CCR6 antag: blocks CCL20-driven beta-arrestin recruitment at human CCR6 | P51684 | CHO-K1 CCR6 PathHunter beta-arrestin, luminescence, CCL20-stimulated | inhibition, % at 20 µM | 340,000 compounds, 0.49% hits | AID 493098;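 active means compounds whose inhibition of the agonist-driven luminescence signal at 20 µM reaches about 50%, limit read from the data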;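 further: cells stimulated with CCL20 at 14 nM final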
APJ agonist: activates the human apelin receptor APJ. P35414. CHO-K1 APJ PathHunter beta-arrestin, luminescence; 0% DMSO wells, 100% apelin. activation, % at 20 µM. 330,000 compounds, 0.11% hits. AID 2520;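 active means activation more than six SD over the plate average, tested at 20 µM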
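Test system: CHO-K1 APJ beta-arrestin complementation cell line. Amount: cell density 1000 per well. Controls: DMSO negative, 10 nM Apelin-13 positive. Signal: luminescent beta-gal fragment complementation, chemiluminescent substrate. Read-out basis: agonist-driven arrestin binding to APJ. Timing: compound stimulation 90 min at 25 °C, detection 60 min.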
EBI2 conf: confirmation of human EBI2 receptor antagonists; inhibition, % at 5 µM; shares compounds with EBI2 block; 2,400 compounds, 29% hits; EBI2 beta-arrestin luminescence, 7a,25-OHC antagonism;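 active means inhibition of at least 50%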
EBI2 agonist: EBI2 agonism counter-screen | 2,400 tested, under 10 active | EBI2-expressing cells, agonist mode, luminescence, 60 min; 0% vehicle, 100% 7α,25-dihydroxycholesterol control | shares compounds with EBI2 block | activation, % at 5 µM;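 active means activation of at least 50%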
bGal counter: inhibits E. coli beta-galactosidase, counter-screen for EBI2 antagonists. 2,400 compounds, 1% hits. inhibition, % at 5 µM. AID 652176. purified beta-galactosidase, luminescent Galacton Star, 15 min. shares compounds with EBI2 block;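 active means replicate-average signal at least 3 plate SD below neutral wells, shown as high inhibition, flagging enzyme-inhibiting false positives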;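 further: higher means stronger loss of beta-gal luminescence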
Hits are given with their value; - = inactive; . = no result given.

SMILES	CXCR6 block	APJ antag	EBI2 block	CCR6 antag	APJ agonist	EBI2 conf	EBI2 agonist	bGal counter
COc1ccc(OCC(=O)N2CCN(C(=O)c3ccc(F)cc3)CC2)cc1	-	-	79.5	-	-	65.2	-	-
O=C(c1ccc(Cl)cc1)N1CCN(S(=O)(=O)/C=C/c2ccccc2)CC1	-	-	91.7	-	-	66.8	-	-
CCOC(=O)c1c(NC(=O)C2=C(C)NC(=S)NC2c2ccc(F)cc2F)sc(C)c1C (stereo not given)	-	-	85.6	-	-	-	-	-
CCOC(=O)C(C)C1(O)c2ccccc2-c2ncccc21 (stereo not given)	-	-	-	-	-	.	.	.
COc1cc(NC(=O)[C@@H]2O[C@H](CO)[C@@H](O)[C@H]2O)cc(OC)c1OC	-	.	-	.	.	.	.	.
O=C(NCc1ccc(F)cc1)N1CCN(S(=O)(=O)c2ccccc2F)CC1	-	-	-	-	-	.	.	.
COc1ccc(Oc2nc(-c3ccncc3)nc3ccccc23)cc1	-	-	-	-	-	.	.	.
COc1ccc(S(=O)(=O)Nc2cccc3c2O[C@H](CN(C)Cc2ccncc2)[C@@H](C)CN([C@H](C)CO)C3=O)cc1	-	-	-	-	-	.	.	.
Cc1ccc(-c2nnc(N3CCN(C(=O)CN4C(=O)c5ccccc5C4=O)CC3)c3ccccc23)cc1	-	-	-	-	-	.	.	.
COc1ccc([C@H]2CN(c3ccc(OC)cc3)C(=O)[C@@H]2CC(=O)Nc2ccccc2)cc1	-	.	46.4	.	.	52.5	-	-
COc1ccc([C@H]2CC(=O)C=C(c3ccc4ccccc4c3)C2)cc1OC	-	-	61.9	-	-	50.9	-	-
CCOC(=O)N1CCN(C(=O)COc2ccc(Cl)cc2)CC1	-	-	83.4	-	-	55.2	-	-
Cc1nc2ccc(NC(=O)c3ccc(Cl)c([N+](=O)[O-])c3)cc2s1	-	-	-	-	-	.	.	.
O=[N+]([O-])c1c(Nc2ccccc2O)ccc2nonc12	-	-	-	-	-	.	.	.
CCCS(=O)(=O)NC(=O)C1(C)CCN(C(=O)c2ccc(SC(F)(F)F)cc2)C1 (stereo not given)	-	.	-	.	.	.	.	.
O=C(/C=C/c1ccccc1)NCCSCc1ccc(Cl)cc1	-	-	51.9	-	-	-	-	-
Cc1cc(OCC(=O)N(C)Cc2ccccc2)ccc1Cl	-	-	83.3	-	-	72.2	-	-
CC(OC(=O)C1=Cc2ccccc2OC1)C(=O)NCC1CCCO1 (stereo not given)	-	.	-	-	.	.	.	.
CCN(c1ccccc1)S(=O)(=O)c1ccc2[nH]c(=O)c(=O)[nH]c2c1	-	-	-	-	-	.	.	.
O=C(NCc1ccc(F)cc1)c1cc(C2CCCN(C(=O)C3CCCCC3)C2)on1 (stereo not given)	-	.	-	.	.	.	.	.
Cc1cc(C2(c3ccc(O)c(C)c3)C(=O)Nc3ccccc32)ccc1O	-	-	66.7	-	-	-	-	-
CN(C)c1ccc(-c2noc(C3CCN(C(=O)Nc4ccc(Cl)cc4)CC3)n2)cc1	-	-	81.9	-	-	57.4	-	-
CCC(C)NC(=O)c1c(N)n(/N=C/c2ccccn2)c2nc3ccccc3nc12 (stereo not given)	-	-	-	-	-	.	.	.
COc1ccc2nc(C)cc(SCC(=O)NNC(=O)COc3ccc(C)cc3)c2c1	-	-	67	-	-	-	-	-
Cc1cccc(Oc2ncc(-c3ccc(Cl)cc3)cn2)c1	-	-	44.0	-	-	-	-	-
SMILES	CXCR6 block	APJ antag	EBI2 block	CCR6 antag	APJ agonist	EBI2 conf	EBI2 agonist	bGal counter
CCN(CC)S(=O)(=O)c1ccc2c(c1)nc(-c1ccccn1)n2C	-	-	-	-	-	.	.	.
COc1ccc([C@H]2CC(=O)C=C(c3ccc(O)cc3)C2)cc1OC	-	-	-	-	-	.	.	.
O=C(O)C1C2C=CC(C2)C1C(=O)NCc1ccc(Cl)cc1Cl (stereo not given)	-	-	-	-	-	.	.	.
CN(/C=C/C(=O)C(F)(F)F)Cc1ccccc1	-	-	38.7	-	-	-	-	-
CCOC(=O)N1CCN(C(=O)c2cc3ccc(OC)cc3[nH]2)CC1	-	-	59	-	-	-	-	-
Cc1ccc(CNC(=O)c2ccc(S(=O)(=O)N3CCCCC3)cc2)cc1	-	-	63.5	-	-	-	-	-
O=C(c1cc2ccccc2o1)N1CCN(S(=O)(=O)c2cccs2)CC1	-	-	59.4	-	-	52.9	-	-
CCN(CC)C(=O)CSc1nc2c(sc(=S)n2-c2ccccc2)c(=O)n1Cc1ccco1	-	-	56.6	-	-	-	-	-
CCc1nc2ccc(C(=O)NCCCN(C)C)cn2c1N(CC)CCOC	-	.	-	.	.	.	.	.
O=C1N/C(=N\S(=O)(=O)c2ccccc2)S/C1=C\c1cc([N+](=O)[O-])ccc1O	-	-	-	-	-	.	.	.
COc1ccc(NC(=O)c2sc(SC)nc2N)cc1	-	-	-	-	-	.	.	.
Cc1cc2nc(-c3ccc(SCc4ccccc4C#N)nc3)[nH]c2cc1C	-	-	50	-	-	-	-	-
O=C(Nc1cccc(F)c1)N1CCC(c2ccccc2)CC1	-	-	67.0	-	-	-	-	-
COc1ccc(OC)c(S(=O)(=O)N2CCN(CC(O)COc3ccc(C#N)cc3)CC2)c1 (stereo not given)	-	-	45.2	-	-	-	-	-
COc1ccc(-c2csc(NC(=S)NC(=O)c3ccco3)n2)cc1Br	-	-	-	-	-	.	.	.
CCCCC(=O)N(C)c1c(CC)nc2c(OCC=C(C)C)cccn12	-	.	-	.	.	.	.	.
COc1ccc(N(CC(=O)Nc2cc(C)ccc2OC)S(=O)(=O)c2c(C)noc2C)cc1	-	-	42.5	-	-	-	-	-
Cc1ccc(C)c(SCC(=O)Nc2ccc(C)c(S(=O)(=O)N3CCOCC3)c2)c1	-	-	-	-	-	.	.	.
N/C(=N\OS(=O)(=O)c1ccc2ccccc2c1)c1cccnc1	-	-	-	-	-	.	.	.
COc1ccc(NC(=O)c2sc(SCc3ccccc3)nc2N)cc1	-	-	88.3	-	-	68.8	-	-
COc1ccccc1CN1CCNC(=O)C1CC(=O)NC1Cc2ccccc2C1 (stereo not given)	-	-	-	-	-	.	.	.
O=C(/C=C/c1ccc(Cl)cc1)NCCSc1ccccc1	-	-	59.7	-	-	-	-	-
